Series [1] in a line: folding enthalpy; higher = less favourable; fluorescence melt of hairpins on a sequencing array, two-state fit. The following applies: sodium 0.088 M. The procedure, abridged: (§1)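 Hairpins were imaged by Cy3 fluorescence on a sequenced MiSeq flow cell with annealed Cy3 and quencher oligos, in 50 mM Na-HEPES pH 8.0, 25 mM NaCl, in 2.5 °C steps up to 60 °C. Bootstrapped two-state fits of normalised signals gave melting temperature and folding enthalpy. Four replicates were combined by inverse variance, and fitted temperatures were raised by 9.35 °C to match UV melts.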

The nature of series [2]: melting temperature; fluorescence melt of hairpins on a sequencing array, two-state fit, raised by 9.35 °C to match UV melts. The conditions noted are these: sodium 0.088 M. The essentials:
as §1

Regarding GCATAGGGAAACCTATGC (((((((....))))))), the folding enthalpy in series [1] was -44.2 kcal/mol. Further, in series [2], the Tm turned out to be 61.7 °C.
Regarding CAGCGGAAACGCTG (((((....))))), the folding enthalpy in series [1] is -20.8 kcal/mol. Further, the Tm in series [2] turned out to be 69.3 °C.
Turning to GTAGAGCGAAAGCTATAC (((.(((....))).))), the folding enthalpy in series [1] was -23.4 kcal/mol. Besides, in series [2], the Tm amounted to 51.6 °C.
Take GCCTCCGAAAGGAAGGGC ((((((....)))..))): in series [1], the folding enthalpy was -22.3 kcal/mol. For the same sequence, the Tm in series [2] was found to be 50.2 °C.
Regarding GACCGACGAAAGTCCGTC (((.(((....))).))), in series [1], the folding enthalpy is -23.9 kcal/mol. For the same sequence, the Tm in series [2] was 43.1 °C.
In the case of GATCCACGAATGGATC ((((((....)))))), the folding enthalpy in series [1] is -34.4 kcal/mol. Besides, the Tm in series [2] stood at 48.1 °C.
In the same order, the values of GCCGTTGGAAACAACGAC (.(((((....))))).) are -16.9 kcal/mol and 46.2 °C.
Take GGGGACGAAAGTCTTCCC ((((((....)))..))): in series [1], the folding enthalpy was -17.8 kcal/mol. Moreover, the Tm in series [2] is 39.3 °C.
Regarding GCTATCGCGAAAGCGAGC (((..(((....)))))), the folding enthalpy in series [1] is -10.3 kcal/mol. Besides, the Tm in series [2] came out at 39.2 °C.
In the same order, the values of GACACGCGAAAGCGCGTC (((.(((....))).))) are -25.2 kcal/mol and 63.9 °C.
Take GTCCTTCGAAAGAATGAC (((.(((....))).))): in series [1], the folding enthalpy is -30.3 kcal/mol. In series [2], the Tm worked out at 39.2 °C.
As to GTTCAAGCGAAAGCTAAC (((..(((....)))))), in series [1], the folding enthalpy is -11.4 kcal/mol. Also, in series [2], the Tm worked out at 24.9 °C.
In the same order, the values of GATCCTGACAAGGATC ((((((....)))))) are -38 kcal/mol and 63 °C.
With GTGCCTGCGAAAGCACAC (((..(((....)))))), in series [1], the folding enthalpy is -7.25 kcal/mol. In addition, in series [2], the Tm was found to be 55 °C.
Turning to GTCAGGGGAAACCCTGAC (((((((....))))))), the folding enthalpy in series [1] was -41.9 kcal/mol. Further, the Tm in series [2] is 65.1 °C.
On to GGTGACTCGAAAGAGACC (((..(((....)))))), for which the folding enthalpy in series [1] was -16.5 kcal/mol. Also, the Tm in series [2] turned out to be 33 °C.
On to GTTGGCGGAAACGCTAGC (.(.(((....))).).), for which the folding enthalpy in series [1] is -13.2 kcal/mol. Also, the Tm in series [2] turned out to be 34.5 °C.
On to GGGCAAGGAAACTTACCC (((.(((....))).))), for which the folding enthalpy in series [1] is -29.2 kcal/mol. For the same sequence, the Tm in series [2] amounted to 38.9 °C.
For GTAGTCGAAAGACATAC ((((((....))).))), the folding enthalpy in series [1] was -16.2 kcal/mol. In addition, the Tm in series [2] worked out at 35.2 °C.
In the same order, the values of GTAGGAGGAAACTCCTAC (((((((....))))))) are -38 kcal/mol and 57.5 °C.
Regarding GACACCGAAAGGTTCGTC ((((((....)))..))), the folding enthalpy in series [1] is -20.4 kcal/mol. In addition, in series [2], the Tm stood at 41.2 °C.
In the same order, the values of GTTGAACGAAAGTTTAAC (((.(((....))).))) are -31.7 kcal/mol and 45.3 °C.
With GTAAGCGAAAGCTCTTAC ((((((....)))..))), in series [1], the folding enthalpy is -12.7 kcal/mol. Moreover, the Tm in series [2] stood at 33.2 °C.
Consider GTATCGGGAAACTGATAC (((((.(....).))))), for which the folding enthalpy in series [1] was -37.3 kcal/mol. In addition, the Tm in series [2] came out at 45.3 °C.
Consider GGTCTGGGAAACCGGATC (.((.((....)).)).), for which the folding enthalpy in series [1] was -23.2 kcal/mol. The Tm in series [2] was 40 °C.
For GCCATTCGAAAGAACGGC (((.(((....))).))), in series [1], the folding enthalpy was -40.1 kcal/mol. In addition, the Tm in series [2] was found to be 49.6 °C.
Turning to GATCGCCGTAGCGATC ((((((....)))))), the folding enthalpy in series [1] was -45 kcal/mol. The Tm in series [2] stood at 69.2 °C.
The matching figures for GCCCTCGAAAGAGAGGGC ((((((....)))..))): -33 kcal/mol and 59.9 °C.
For GACTCCGAAAGGACTGTC ((((((....)))..))), in series [1], the folding enthalpy is -15.7 kcal/mol. For the same sequence, the Tm in series [2] amounted to 32.7 °C.
With GCGTCGGCGAAAGCCCGC (((..(((....)))))), the folding enthalpy in series [1] was -17 kcal/mol. For the same sequence, in series [2], the Tm is 58.7 °C.
As to GCCTTGCGAAAGCAGAGC ((..(((....)))..)), in series [1], the folding enthalpy is -11.7 kcal/mol. Also, the Tm in series [2] was 51.2 °C.
Regarding GATCCCTCTGGGATC ((((((...)))))), the folding enthalpy in series [1] is -31.3 kcal/mol. In series [2], the Tm was 66.6 °C.
The matching figures for GTTCACGGAAACATGAAC (((((.(....).))))): -21.1 kcal/mol and 36.6 °C.
On to GGAATTCGAAAGAATCC (((.(((....)))))), for which the folding enthalpy in series [1] is -20.9 kcal/mol. The Tm in series [2] is 39 °C.
The matching figures for GCTCGGCGAAAGCGCAGC (((..((....))..))): -9.7 kcal/mol and 51.1 °C.
Turning to GCGAGCGAAAGCTTCGC ((((((....))).))), the folding enthalpy in series [1] was -28 kcal/mol. Moreover, the Tm in series [2] is 66.1 °C.
In the case of GCGCGTGGAAACGTGCGC ((((..(....)..)))), in series [1], the folding enthalpy was -40.5 kcal/mol. In addition, the Tm in series [2] was found to be 64.7 °C.

The values are drawn from the array DNA melting data of Ke et al. (doi:10.1101/2024.01.08.574731).
